The species named for data set [1] is Mus musculus. The data set can be described thus: animal or person. In kind it is functional. The note with it: route oral.
Data set [2] has as its system Mus musculus. The data set can be described thus: Antidepressant activity in mouse assessed as reversal of reserpine-induced hypothermia measured as cumulative temperature rise at 30 mg/kg administered 17 hrs post reserpine-challenge. In kind it is functional. In short, it runs like this: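 Groups of six mice pretreated with reserpine 2 mg/kg sc; compound given 17 h later. Gastric temperature read just before dosing (t0) and at 2, 4 and 6 h. Cumulative rise T = (t2 + t4 + t6) − 3t0, averaged per group, in °C.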

The species entered for data set [3] is Mus musculus. The data set can be described thus: Analgesic activity in mouse by hot-plate test. In kind it is functional. Background: Thermal pain tests record how soon the animal reacts.
Data set [4] is filed under the species Mus musculus. The data set is described as follows: Effect on CNS activity in mouse by maximal electroshock test. Format: functional, organism-based. The note with it: Central nervous system. For orientation: The maximal electroshock test induces tonic seizures with an electrical stimulus.
The species entered for data set [5] is Mus musculus. The data set can be described thus: Effect on CNS activity in mouse by maximal metrazole shock test. In kind it is functional, organism-based. The note with it: Central nervous system.
The species named for data set [6] is Mus musculus. The data set can be described thus: Effect on locomotor activity in mouse. Format: functional, organism-based.
The species entered for data set [7] is Mus musculus. The data set can be described thus: Neurotoxicity in mouse by stationary rod test. In kind it is toxicity, organism-based. The note with it: in vivo.
In data set [8] the test system is Mus musculus. The data set can be described thus: Analgesic activity in mouse assessed as inhibition of acetic acid-induced writhing response at 30 mg/kg, po administered 30 mins prior to acetic acid-challenge relative to control. In kind it is functional. In short, it runs like this:
(§1)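 Mice in groups, dosed orally with vehicle or compound; 30 min later given dilute acetic acid ip (0.4 mL, 0.25%). Total squirming movements counted.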
On the technique in general: Writhing tests count abdominal constrictions after an irritant is injected.

Data set [9] concerns Mus musculus. The data set can be described thus: Analgesic activity in mouse assessed as inhibition of acetic acid-induced writhing response at 100 mg/kg, po administered 30 mins prior to acetic acid-challenge relative to control. In kind it is functional. In short, it runs like this:
as §1

Activity calls are given as the source filed them. The rule behind the calls is not given here.

Take `CN1CC[C@]23c4c5ccc(O)c4O[C@H]2[C@@H](O)C=C[C@H]3[C@H]1C5.Cl` [MORPHINE HYDROCHLORIDE]: the inhibition in vivo (as a rule, the drop in the measured response relative to a control, in per cent) at 10 mg/kg in the data set listed under Mus musculus [1] amounted to 100%. For the same compound, in the data set on Mus musculus [2], the T was found to be 0.3 °C.
In turn, `CN1CCCC12CCc1ccccc1C2.Cl` (stereo not given) displayed an inhibition in vivo at 10 mg/kg in the data set listed under Mus musculus [1] of 100%. Besides, the 50% effect level in the data set listed under Mus musculus [3] (ED50) was put at a dose of 7.4 mg/kg. Also, the T with Mus musculus [2] worked out at 2.7 °C. The result in the data set listed under Mus musculus [4], in the data set filed under Mus musculus [5] and in the data set listed under Mus musculus [6] was inactive. Also, in the data set filed under Mus musculus [7], the Activity entry was “Non-toxic”.
Regarding `COc1ccc2c(c1)CCC1(CCCN1)C2.Cl` (stereo not given), the inhibition in vivo at 30 mg/kg in the data set on Mus musculus [8] was found to be 50%. In the data set with Mus musculus [2], the T amounted to 0.2 °C. Besides, the result in the data set listed under Mus musculus [4], in the data set listed under Mus musculus [5] and in the data set filed under Mus musculus [6] was inactive. In the data set listed under Mus musculus [7], the Activity result is given as “Non-toxic”.
For `Br.CN1CCCC12CCc1cc(O)ccc1C2` (stereo not given), the inhibition in vivo at 30 mg/kg with Mus musculus [8] is 75%. Also, the T in the data set on Mus musculus [2] worked out at 0.7 °C. For the same compound, the result in the data set listed under Mus musculus [4], in the data set listed under Mus musculus [5] and in the data set listed under Mus musculus [6] was inactive. Besides, in the data set filed under Mus musculus [7], the Activity entry was “Non-toxic”.
For the compound `Br.COc1ccc2c(c1)CCC1(CCCN1C)C2` (stereo not given), the inhibition in vivo at 30 mg/kg in the data set on Mus musculus [8] stood at 75%. Further, in the data set with Mus musculus [2], the T is 1.2 °C. The result in the data set listed under Mus musculus [4], in the data set listed under Mus musculus [5] and in the data set listed under Mus musculus [6] was inactive. The Activity entry in the data set filed under Mus musculus [7] is reported as “Non-toxic”.
On to `Br.Oc1ccc2c(c1)CCC1(CCCN1)C2` (stereo not given), for which, in the data set with Mus musculus [8], the inhibition in vivo at 30 mg/kg stood at 0%. In the data set on Mus musculus [2], the T is 0.7 °C. In addition, the result in the data set filed under Mus musculus [4], in the data set listed under Mus musculus [5] and in the data set filed under Mus musculus [6] was inactive. Besides, in the data set filed under Mus musculus [7], the Activity entry is on record as “Non-toxic”.
Consider `CN(C)CCCN1c2ccccc2CCc2ccccc21` [IMIPRAMINE], for which, in the data set with Mus musculus [8], the inhibition in vivo at 30 mg/kg turned out to be 50%. Further, in the data set with Mus musculus [2], the T turned out to be 8 °C.
For the compound `Cl.c1ccc2c(c1)CC1(CCCN1)C2`, the inhibition in vivo at 10 mg/kg in the data set listed under Mus musculus [1] was determined as 50%. The ED50 (usually the midpoint of the dose-response relation) in the data set filed under Mus musculus [3] was over 30 mg/kg. The T with Mus musculus [2] stood at 5.1 °C. In addition, the outcome in the data set filed under Mus musculus [4], in the data set listed under Mus musculus [5] and in the data set filed under Mus musculus [6] was inactive. Also, the Activity result in the data set listed under Mus musculus [7] is reported as “Non-toxic”.
Regarding `CN1CCCC12Cc1ccccc1C2.Cl`, the inhibition in vivo at 100 mg/kg in the data set on Mus musculus [9] stood at 50%. Also, the T in the data set on Mus musculus [2] was 5.1 °C. For the same compound, the result in the data set filed under Mus musculus [4], in the data set listed under Mus musculus [5] and in the data set listed under Mus musculus [6] was inactive. For the same compound, the Activity result in the data set listed under Mus musculus [7] was “Non-toxic”.
As to `Cl.c1ccc2c(c1)CCC1(CCCN1)C2` (stereo not given), in the data set filed under Mus musculus [1], the inhibition in vivo at 10 mg/kg was 100%. Also, in the data set filed under Mus musculus [3], the 50% effect level (ED50) was put at a dose of 7.1 mg/kg. Moreover, the T in the data set on Mus musculus [2] worked out at 4.5 °C. Also, the result in the data set filed under Mus musculus [4], in the data set filed under Mus musculus [5] and in the data set filed under Mus musculus [6] was inactive. In addition, in the data set listed under Mus musculus [7], the Activity entry is “Non-toxic”.

These data come from ChEMBL document CHEMBL3244407, “Synthesis of spiro[tetralin-2,2'-pyrrolidine] and spiro[indan-2,2'-pyrrolidine] derivatives as potential analgesics” (J Med Chem, 1978).
